# From ChEMBL document CHEMBL1135500, “Highly antibacterial active aminoacyl penicillin conjugates with acylated bis-catecholate siderophores based on secondary diamino acids and related compounds” (2002)
# What was measured:
# Type in all cases: functional
# Escherichia coli = assay: In vitro antibacterial activity against ATCC 25922 strain of Escherichia coli
# In short: (§1)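 MIC by microbroth dilution in Mueller-Hinton broth following NCCLS guidelines.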
# Pseudomonas aeruginosa [1] = assay: In vitro antibacterial activity against ATCC 27853 strain of Pseudomonas aeruginosa; in short: as §1
# Pseudomonas aeruginosa [2] = assay: In vitro antibacterial activity against SG 137 strain of Pseudomonas aeruginosa; in short: as §1
# Staphylococcus aureus = assay: In vitro antibacterial activity against SG 511 strain of Staphylococcus aureus; in short: as §1
# [3] = tested on: Stenotrophomonas maltophilia; assay: In vitro antibacterial activity against GN 12873 strain of Stenotrophomonas maltophilia; in short: as §1
# Klebsiella pneumoniae = assay: In vitro antibacterial activity against ATCC 100331 strain of Klebsiella pneumoniae; in short: as §1
# Serratia marcescens = assay: In vitro antibacterial activity against SG 621 strain of Serratia marcescens; in short: as §1
SMILES,MIC (Escherichia coli),MIC (Pseudomonas aeruginosa [1]),MIC (Pseudomonas aeruginosa [2]),MIC (Staphylococcus aureus),MIC [3],MIC (Klebsiella pneumoniae),MIC (Serratia marcescens)
C[C@@H](O)[C@H]1C(=O)N2C(C(=O)O)=C(S[C@@H]3CN[C@H](C(=O)N(C)C)C3)[C@H](C)[C@H]12 [MEROPENEM],0.04 µg/mL,0.4 µg/mL,0.2 µg/mL,0.1 µg/mL,> 100 µg/mL,0.04 µg/mL,0.06 µg/mL
CC(=O)Oc1cccc(C(=O)Nc2cc(NC(=O)c3cccc(OC(C)=O)c3OC(C)=O)cc(C(=O)NC(C(=O)NC3C(=O)N4C3SC(C)(C)C4C(=O)O)c3ccccc3)c2)c1OC(C)=O (stereo unspecified),100 µg/mL,3.12 µg/mL,0.4 µg/mL,25 µg/mL,1.56 µg/mL,3.12 µg/mL,–
CC(=O)Oc1cccc(C(=O)N(C)CCCN(Cc2ccccc2C(=O)NC(C(=O)NC2C(=O)N3C2SC(C)(C)C3C(=O)O)c2ccccc2)C(=O)c2cccc(OC(C)=O)c2OC(C)=O)c1OC(C)=O (stereo unspecified),1.56 µg/mL,0.4 µg/mL,0.04 µg/mL,6.25 µg/mL,< 0.05 µg/mL,0.2 µg/mL,0.24 µg/mL
COC(=O)Oc1cccc(C(=O)N(CCCn2c(=O)oc3c(OC(=O)OC)cccc3c2=O)C(C)CCC(=O)NC(C(=O)NC2C(=O)N3C2SC(C)(C)C3C(=O)O)c2ccccc2)c1OC(=O)OC (stereo unspecified),1.56 µg/mL,3.12 µg/mL,0.1 µg/mL,1.56 µg/mL,0.4 µg/mL,0.2 µg/mL,0.1 µg/mL
COC(=O)Oc1cccc2c(=O)n(CC(=O)Nc3cc(NC(=O)Cn4c(=O)oc5c(OC(=O)OC)cccc5c4=O)cc(C(=O)NC(C(=O)NC4C(=O)N5C4SC(C)(C)C5C(=O)O)c4ccccc4)c3)c(=O)oc12 (stereo unspecified),25 µg/mL,1.56 µg/mL,0.05 µg/mL,25 µg/mL,3.12 µg/mL,1.56 µg/mL,12.5 µg/mL
CC(=O)Oc1cccc(C(=O)NCCCCN(Cc2ccc(OCC(=O)NC(C(=O)NC3C(=O)N4C3SC(C)(C)C4C(=O)O)c3ccccc3)cc2)C(=O)c2cccc(OC(C)=O)c2OC(C)=O)c1OC(C)=O (stereo unspecified),0.78 µg/mL,6.25 µg/mL,0.2 µg/mL,1.56 µg/mL,0.2 µg/mL,< 0.05 µg/mL,6.25 µg/mL
COC(=O)Oc1cccc2c(=O)n(-c3cc(C(=O)NC(C(=O)NC4C(=O)N5C4SC(C)(C)C5C(=O)O)c4ccccc4)cc(-n4c(=O)oc5c(OC(=O)OC)cccc5c4=O)c3)c(=O)oc12 (stereo unspecified),25 µg/mL,1.56 µg/mL,0.2 µg/mL,25 µg/mL,0.78 µg/mL,6.25 µg/mL,12.5 µg/mL
CC(=O)Oc1cccc(C(=O)NCCCCN(CC(=O)NC(C(=O)NC2C(=O)N3C2SC(C)(C)C3C(=O)O)c2ccc(O)cc2)C(=O)c2cccc(OC(C)=O)c2OC(C)=O)c1OC(C)=O (stereo unspecified),0.01 µg/mL,0.16 µg/mL,0.01 µg/mL,5 µg/mL,0.005 µg/mL,< 0.005 µg/mL,< 0.005 µg/mL
COC(=O)Oc1cccc(C(=O)N(C)CCCN(CC(=O)NC(C(=O)NC2C(=O)N3C2SC(C)(C)C3C(=O)O)c2ccccc2)C(=O)c2cccc(OC(=O)OC)c2OC(=O)OC)c1OC(=O)OC (stereo unspecified),0.02 µg/mL,0.31 µg/mL,0.04 µg/mL,5 µg/mL,0.08 µg/mL,0.005 µg/mL,0.02 µg/mL
CC1(C)S[C@@H]2[C@H](NC(=O)[C@H](NC(=O)N3CCNC3=O)c3ccccc3)C(=O)N2[C@H]1C(=O)O [AZLOCILLIN],6.25 µg/mL,6.25 µg/mL,6.25 µg/mL,0.4 µg/mL,25 µg/mL,6.25 µg/mL,50 µg/mL
CC(=O)Oc1ccc(C(=O)NCCCCN(CC(=O)NC(C(=O)NC2C(=O)N3C2SC(C)(C)C3C(=O)O)c2ccccc2)C(=O)c2ccc(OC(C)=O)c(OC(C)=O)c2)cc1OC(C)=O (stereo unspecified),0.78 µg/mL,0.78 µg/mL,0.2 µg/mL,0.78 µg/mL,50 µg/mL,0.4 µg/mL,3.12 µg/mL
